How the values were obtained:
Format in all cases: functional, Heart
Conditions in all cases: route intraperitoneal
[1] = test system: Rattus norvegicus; experiment: Cardioprotective effect in Langendorff perfused Wistar rat hearts assessed as ischemic damage measured by rate-pressure product-120 at 40 mg/kg, ip
How it was run: (§1)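 Rats pretreated intraperitoneally (test agents 40 mg/kg; reference agents 40 or 1 mg/kg); hearts isolated and Langendorff-perfused through an ischemia-reperfusion cycle. Rate-pressure product at 120 min reperfusion expressed as % of the last preischemic minute. After reperfusion, TTC staining of left ventricle (necrotic white/pale pink, healthy red); injured area given as % of total area. Mean ± SE, n = 4-6 experiments.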

[2] = test system: Rattus norvegicus; experiment: Cardioprotective effect in Langendorff perfused Wistar rat hearts assessed as ratio for ischemic injured area to total area at 40 mg/kg, ip; how it was run: as §1
[3] = test system: Rattus norvegicus; experiment: Cardioprotective effect in Langendorff perfused Wistar rat hearts assessed as ischemic damage measured by rate-pressure product-120 at 1 mg/kg, ip; how it was run: as §1
[4] = test system: Rattus norvegicus; experiment: Cardioprotective effect in Langendorff perfused Wistar rat hearts assessed as ratio for ischemic injured area to total area at 1 mg/kg, ip; how it was run: as §1

SMILES	Activity [1]	Activity [2]	Activity [3]	Activity [4]
CC(=O)Nc1ccc(CN2C[C@@]3(CC(C)(C)Oc4ccccc43)OCC2=O)cc1	64%	16%	–	–
CC(=O)Nc1ccc(CN2C[C@]3(CC(C)(C)Oc4ccccc43)OCC2=O)cc1	27%	35%	–	–
CC(=O)Nc1ccc(CN2CC3(CC(C)(C)Oc4ccccc43)OCC2=O)cc1 (racemic)	59%	22%	–	–
CC1(C)Oc2ccc(C#N)cc2C(N2CCCC2=O)C1O (stereo not given) [CROMAKALIM]	–	–	86%	23%
CC1=Nc2ccc(Cl)cc2S(=O)(=O)N1 [DIAZOXIDE]	45%	25%	–	–
